Six compounds from ChEMBL document CHEMBL1131034, “Synthesis and pharmacological characterization of novel 6-fluorochroman derivatives as potential 5-HT1A receptor antagonists” (J Med Chem, 1998) can be followed below.

Structures are written as SMILES.

The target of one experiment is D(2) dopamine receptor (Rattus norvegicus, UniProt P61169). The experiment in a line: Binding affinity against dopamine receptor D2 on rat striatum using [3H]spiperone as radioligand. Type of experiment: tissue-based.
D(2) dopamine receptor, sequence (P61169 whole entry): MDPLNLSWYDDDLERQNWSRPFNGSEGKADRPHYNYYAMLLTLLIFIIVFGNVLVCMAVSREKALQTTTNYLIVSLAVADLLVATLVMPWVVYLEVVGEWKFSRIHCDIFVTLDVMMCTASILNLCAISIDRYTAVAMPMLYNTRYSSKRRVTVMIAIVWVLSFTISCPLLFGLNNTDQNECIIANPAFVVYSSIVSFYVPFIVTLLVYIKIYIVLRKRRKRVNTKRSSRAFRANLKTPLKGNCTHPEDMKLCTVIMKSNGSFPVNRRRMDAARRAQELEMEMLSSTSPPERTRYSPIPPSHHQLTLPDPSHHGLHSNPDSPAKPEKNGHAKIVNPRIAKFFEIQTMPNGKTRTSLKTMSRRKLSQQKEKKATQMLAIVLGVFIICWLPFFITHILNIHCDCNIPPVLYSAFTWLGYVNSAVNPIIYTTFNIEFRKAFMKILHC
For experiment [1], the system named is Rattus norvegicus. Description: In vivo antagonist activity was measured as forepaw treading(FT) in a behavioral response test in reserpinized rats upon subcutaneous administration. It is filed as functional. In short, it runs like this:
(§1)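 Male Wistar rats given reserpine 18 h before use. Test compound or vehicle given 15 min before 8-OH-DPAT (0.25 mg/kg sc). Starting 3 min after agonist, forepaw treading and flat body posture scored every 3 min for 15 min on a ranked intensity scale. Doses expressed as free base. Mean ± SEM; Mann–Whitney U-test against vehicle control.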

Experiment [2] has as its system Rattus norvegicus. The experiment in a line: In vivo antagonist activity was measured as flat body posture (FBP) in a behavioral response test in reserpinized rats at 3 mg/kg(sc) dose. It is filed as functional. In short, it runs like this:
as §1

Experiment [3] relates to Rattus norvegicus. The experiment in a line: In vivo antagonist activity was measured as forepaw treading(FT) in a behavioral response test in reserpinized rats at 1 mg/kg(sc) dose. It is filed as functional. In short, it runs like this: as §1
Experiment [4] addresses T1, Adrenergic receptor alpha-1 (Rattus norvegicus, UniProt P15823+P23944+P43140).
T1 sequence (P15823 whole entry): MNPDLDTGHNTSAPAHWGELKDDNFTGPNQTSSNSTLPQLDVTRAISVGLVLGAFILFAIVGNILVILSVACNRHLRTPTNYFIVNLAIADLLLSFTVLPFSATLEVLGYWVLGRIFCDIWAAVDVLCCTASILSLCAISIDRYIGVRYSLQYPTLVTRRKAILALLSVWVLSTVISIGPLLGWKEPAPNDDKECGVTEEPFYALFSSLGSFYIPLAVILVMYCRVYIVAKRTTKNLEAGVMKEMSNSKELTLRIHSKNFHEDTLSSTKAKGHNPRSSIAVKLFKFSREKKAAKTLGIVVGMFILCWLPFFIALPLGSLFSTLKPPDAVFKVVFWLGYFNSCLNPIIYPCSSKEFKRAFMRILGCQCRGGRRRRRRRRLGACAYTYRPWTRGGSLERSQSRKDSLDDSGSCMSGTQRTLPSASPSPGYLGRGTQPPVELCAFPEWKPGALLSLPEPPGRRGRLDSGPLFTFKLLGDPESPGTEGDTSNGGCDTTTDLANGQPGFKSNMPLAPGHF
T1 sequence (P23944 whole entry): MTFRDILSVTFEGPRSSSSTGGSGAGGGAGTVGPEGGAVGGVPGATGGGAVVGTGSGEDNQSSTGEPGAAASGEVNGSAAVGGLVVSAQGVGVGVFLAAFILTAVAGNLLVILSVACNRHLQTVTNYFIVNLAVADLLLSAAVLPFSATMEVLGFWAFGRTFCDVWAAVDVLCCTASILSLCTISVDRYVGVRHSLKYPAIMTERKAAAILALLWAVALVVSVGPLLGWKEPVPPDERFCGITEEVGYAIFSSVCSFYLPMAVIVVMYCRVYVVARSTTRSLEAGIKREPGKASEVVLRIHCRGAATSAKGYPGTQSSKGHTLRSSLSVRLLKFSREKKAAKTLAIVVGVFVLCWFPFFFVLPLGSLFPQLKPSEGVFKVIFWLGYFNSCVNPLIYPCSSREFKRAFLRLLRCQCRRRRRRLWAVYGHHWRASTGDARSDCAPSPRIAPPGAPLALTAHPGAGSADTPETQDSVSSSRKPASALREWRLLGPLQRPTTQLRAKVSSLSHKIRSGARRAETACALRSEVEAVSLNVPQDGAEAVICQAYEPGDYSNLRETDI
T1 sequence (P43140 whole entry): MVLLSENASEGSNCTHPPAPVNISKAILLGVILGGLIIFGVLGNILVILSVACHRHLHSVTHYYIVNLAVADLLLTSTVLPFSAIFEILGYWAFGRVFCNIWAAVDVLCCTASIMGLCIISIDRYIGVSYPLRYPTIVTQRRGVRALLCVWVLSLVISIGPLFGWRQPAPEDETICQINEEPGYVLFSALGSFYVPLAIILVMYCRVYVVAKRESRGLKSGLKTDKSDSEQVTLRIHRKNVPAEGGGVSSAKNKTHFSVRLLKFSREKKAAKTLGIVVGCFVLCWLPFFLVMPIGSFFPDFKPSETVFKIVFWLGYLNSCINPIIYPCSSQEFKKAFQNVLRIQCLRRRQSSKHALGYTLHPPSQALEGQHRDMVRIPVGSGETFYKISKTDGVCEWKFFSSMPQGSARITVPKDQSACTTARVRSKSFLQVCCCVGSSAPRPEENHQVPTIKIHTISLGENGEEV
The experiment in a line: Binding affinity against alpha-1 adrenergic receptor on rat cortex using [3H]-prazosin as radioligand. It is filed as tissue-based, Brain.

The target in experiment [5] is Serotonin 1a (5-HT1a) receptor/Adrenergic receptor alpha-1 (Rattus norvegicus) (UniProt P15823+P23944+P43140+P19327). Description: Selectivity for 5-HT1A receptor of rat hippocampus and alpha-1 adrenergic receptor of rat cortex. Type of experiment: tissue-based.
Experiment [6] concerns Rattus norvegicus. Description: In vivo antagonist activity was measured as forepaw treading(FT) in a behavioral response test in reserpinized rats at 3 mg/kg(sc) dose. Type of experiment: functional. In short, it runs like this:
as §1

In experiment [7] the target is T2, 5-hydroxytryptamine receptor 1A (Homo sapiens) (UniProt P08908).
T2 sequence (whole entry): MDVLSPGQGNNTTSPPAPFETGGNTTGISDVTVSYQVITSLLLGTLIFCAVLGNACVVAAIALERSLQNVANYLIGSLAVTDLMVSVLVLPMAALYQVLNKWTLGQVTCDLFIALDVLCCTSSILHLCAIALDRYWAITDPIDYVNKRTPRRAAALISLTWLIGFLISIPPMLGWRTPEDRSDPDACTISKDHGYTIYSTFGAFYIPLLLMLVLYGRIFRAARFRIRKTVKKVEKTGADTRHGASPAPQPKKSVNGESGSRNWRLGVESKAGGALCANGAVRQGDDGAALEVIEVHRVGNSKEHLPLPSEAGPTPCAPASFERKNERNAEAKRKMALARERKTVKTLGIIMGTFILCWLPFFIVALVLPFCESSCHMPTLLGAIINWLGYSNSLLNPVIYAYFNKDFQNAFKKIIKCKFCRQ
Description: Antagonist activity against CHO cells expressing the human 5-hydroxytryptamine 1A receptor in a forskolin stimulated adenylate cyclase (FSC) assay. It is filed as functional, cell-based.

The target in experiment [8] is T3, 5-hydroxytryptamine receptor 1A (Rattus norvegicus, UniProt P19327).
T3 sequence (P19327 whole entry): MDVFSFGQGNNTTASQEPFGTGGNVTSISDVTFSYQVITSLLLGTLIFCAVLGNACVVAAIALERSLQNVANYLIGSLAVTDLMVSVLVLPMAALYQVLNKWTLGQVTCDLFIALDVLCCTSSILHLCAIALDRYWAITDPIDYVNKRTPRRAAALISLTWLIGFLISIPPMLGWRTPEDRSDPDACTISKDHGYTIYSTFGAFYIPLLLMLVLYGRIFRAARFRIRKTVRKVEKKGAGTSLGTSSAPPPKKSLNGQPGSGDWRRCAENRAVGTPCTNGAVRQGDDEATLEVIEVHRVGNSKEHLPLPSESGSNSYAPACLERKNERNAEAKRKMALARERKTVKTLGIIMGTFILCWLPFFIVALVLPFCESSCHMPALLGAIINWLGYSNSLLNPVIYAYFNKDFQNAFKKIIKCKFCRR
Description: Binding affinity against 5-hydroxytryptamine 1A receptor on rat hippocampus using [3H]8-OH-DPAT as radioligand. It is filed as tissue-based.

The test system of experiment [9] is Rattus norvegicus. The experiment in a line: In vivo antagonist activity was measured as flat body posture (FBP) in a behavioral response test in reserpinized rats upon subcutaneous administration. Type of experiment: functional. In short, it runs like this: as §1
The subject of experiment [10] is Rattus norvegicus. The experiment in a line: In vivo antagonist activity was measured as flat body posture (FBP) in a behavioral response test in reserpinized rats at 1 mg/kg(sc) dose. It is filed as functional. In short, it runs like this:
as §1

A short description of experiment [11]: Binding affinity (Ki) ratio of D2 receptor of rat striatum and 5-HT1A receptor of rat hippocampus. It is filed as tissue-based.
The test system of experiment [12] is Rattus norvegicus. Description: in vivo antagonist activity was measured as flat body posture (FBP) in a behavioral response test in reserpinized rats upon subcutaneous administration. It is filed as functional. In short, it runs like this:
(§2)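 Male Wistar rats given reserpine 18 h beforehand. Test compound or vehicle given sc; 15 min later 8-OH-DPAT 0.25 mg/kg sc. Forepaw treading and flat body posture scored on a ranked intensity scale every 3 min for 15 min, starting 3 min after 8-OH-DPAT. Doses as free base; mean ± SEM, Mann–Whitney U-test against vehicle controls.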

For experiment [13], the system named is Rattus norvegicus. Description: in vivo antagonist activity was measured as flat body posture (FBP) in a behavioral response test in reserpinized rats at 3 mg/kg(sc) dose. It is filed as functional. In short, it runs like this: as §2
Experiment [14] has as its system Rattus norvegicus. Description: in vivo antagonist activity was measured as forepaw treading(FT) in a behavioral response test in reserpinized rats at 1 mg/kg(sc) dose. It is filed as functional. In short, it runs like this: as §2
Experiment [15] concerns Rattus norvegicus. Description: in vivo antagonist activity was measured as forepaw treading(FT) in a behavioral response test in reserpinized rats upon subcutaneous administration. It is filed as functional. In short, it runs like this: as §2
In experiment [16] the test system is Rattus norvegicus. The experiment in a line: in vivo antagonist activity was measured as forepaw treading(FT) in a behavioral response test in reserpinized rats at 3 mg/kg(sc) dose. Type of experiment: functional. In short, it runs like this: as §2
For experiment [17], the system named is Rattus norvegicus. Description: in vivo antagonist activity was measured as flat body posture (FBP) in a behavioral response test in reserpinized rats at 1 mg/kg(sc) dose. Type of experiment: functional. In short, it runs like this: as §2

As to `O=C1CCOc2c(OCCNCCCCc3ccc4c(c3)OCO4)cc(F)cc21`, the inhibition constant Ki at D(2) dopamine receptor is 42.1 nM; in experiment [4] it was 209 nM; in experiment [8], 2.67 nM. The Behavior score with Rattus norvegicus [1] is 7.8; in the experiment on Rattus norvegicus [2] it was 3; in the experiment on Rattus norvegicus [3], 3; with Rattus norvegicus [6], 1.5; with Rattus norvegicus [9], 9.7; with Rattus norvegicus [10], 5.3. In experiment [5], this compound had a Selectivity of 78. Moreover, the FSC recovery in experiment [7] turned out to be 55%. Further, in experiment [11], the Ratio worked out at 16.
As to `COc1ccc(CCCCNCCOc2cc(F)cc3c2OCCC3=O)cc1`, the Ki came to 62.3 nM at D(2) dopamine receptor, 203 nM in experiment [4] and 3.07 nM in [8]. The Behavior score was 10.2 in the experiment on Rattus norvegicus [1]; 2.3 with Rattus norvegicus [2]; 3.8 with Rattus norvegicus [3]; 1.3 in the experiment with Rattus norvegicus [6]; 11.3 in the experiment with Rattus norvegicus [9]; 6 with Rattus norvegicus [10]. The Selectivity in [5] turned out to be 66. For the same compound, in [7], the FSC recovery came to 59%. Besides, the Ratio in experiment [11] was determined as 20.
Turning to `CCCN(CCC)[C@H]1CCc2c(F)ccc(O)c2C1`, the Behavior score in the experiment with Rattus norvegicus [12] is recorded as 12.6; in the experiment with Rattus norvegicus [13] it was 1.8; in the experiment with Rattus norvegicus [14] it was 1.3; in the experiment on Rattus norvegicus [15], 9.9; in the experiment on Rattus norvegicus [16], 0.5; in the experiment with Rattus norvegicus [17] it was 3.5. Also, the Selectivity in experiment [5] worked out at 130.
Regarding `COc1ccc(CCCCNCCOc2cc(F)cc3c2OCC=C3)cc1`, the Ki was determined as 0.288 nM at D(2) dopamine receptor, 8.31 nM in experiment [4] and 0.159 nM in [8]. The Behavior score with Rattus norvegicus [1] stood at 11.8; with Rattus norvegicus [2] it was 2.8; in the experiment with Rattus norvegicus [3] it was 1.3; with Rattus norvegicus [6], 0; with Rattus norvegicus [9], 11.8; in the experiment on Rattus norvegicus [10], 3.7. For the same compound, the Selectivity in experiment [5] was found to be 52. In experiment [7], the FSC recovery stood at 109%. In addition, in experiment [11], the Ratio was determined as 1.8.
Turning to `COc1ccc(CCCCNCCOc2cc(F)cc3c2OCCC3O)cc1` (stereo in doubt; 34), the Ki on D(2) dopamine receptor was 0.724 nM; in experiment [4], 10.4 nM; in experiment [8], 0.716 nM. Moreover, the Behavior score in the experiment on Rattus norvegicus [1] is 8.6; with Rattus norvegicus [2], 4; in the experiment on Rattus norvegicus [3], 3.3; in the experiment with Rattus norvegicus [6] it was 1.8; in the experiment with Rattus norvegicus [9] it was 12.4; with Rattus norvegicus [10], 6.8.
As for `O=C1CCOc2c(OCCNCCCCc3ccc4c(c3)CCO4)cc(F)cc21`, the Ki was found to be 49.6 nM on D(2) dopamine receptor, 169 nM in [4] and 4.19 nM in experiment [8]. In addition, the Behavior score in the experiment on Rattus norvegicus [1] stood at 10.1; in the experiment with Rattus norvegicus [2], 3.8; with Rattus norvegicus [3], 4; with Rattus norvegicus [6], 1.2; with Rattus norvegicus [9], 12.3; in the experiment on Rattus norvegicus [10], 6.8. In experiment [5], this compound had a Selectivity of 40. In addition, in experiment [7], the FSC recovery came to 68%. Besides, the Ratio in [11] was determined as 12.
